Source: ChEMBL document CHEMBL1134493, “2-(2-Oxo-1,4-dihydro-2H-quinazolin-3-yl)- and 2-(2,2-dioxo-1,4-dihydro-2H-2lambda6-benzo[1,2,6]thiadiazin-3-yl)-N-hydroxy-acetamides as potent and selective peptide deformylase inhibitors” (J Med Chem, 2001)
≈ marks a conversion by molar mass, not a printed value.

Key:
[1] = system: Escherichia coli; assay: In vitro antibacterial activity against Escherichia coli; format: functional
In short: (§1)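 Broth microdilution MIC per NCCLS guidelines; strains from in-house collection (ATCC and hospital isolates) stored at -80 °C; E. coli tested as permeable outer-membrane mutant DC2. MIC taken as lowest concentration preventing visible growth after 18 to 24 h at 37 °C.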

[2] = target: T1, Peptide deformylase (Escherichia coli, UniProt Q9JN24); assay: Inhibition of the isolated native Escherichia coli peptide deformylase (PDF)
T1 sequence (Q9JN24 whole entry): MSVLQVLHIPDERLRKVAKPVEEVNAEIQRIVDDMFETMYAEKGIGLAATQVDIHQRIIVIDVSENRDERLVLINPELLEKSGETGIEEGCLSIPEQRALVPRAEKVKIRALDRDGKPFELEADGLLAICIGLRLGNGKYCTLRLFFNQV

[3] = system: Moraxella catarrhalis; assay: In vitro antibacterial activity against Moraxella catarrhalis RA21; format: functional; in short: as §1
[4] = system: Haemophilus influenzae; assay: In vitro antibacterial activity against Haemophilus influenzae 11; format: functional; in short: as §1
[5] = target: Collagenase 3 (Homo sapiens, UniProt P45452); assay: Inhibition of Collagenase-3, matrix metalloprotease-13 (MMP-13).
[6] = target: T2, Endothelin-converting enzyme 1 (Homo sapiens, UniProt P42892); assay: Inhibition against endothelin-converting enzyme.
T2 sequence (P42892 whole entry): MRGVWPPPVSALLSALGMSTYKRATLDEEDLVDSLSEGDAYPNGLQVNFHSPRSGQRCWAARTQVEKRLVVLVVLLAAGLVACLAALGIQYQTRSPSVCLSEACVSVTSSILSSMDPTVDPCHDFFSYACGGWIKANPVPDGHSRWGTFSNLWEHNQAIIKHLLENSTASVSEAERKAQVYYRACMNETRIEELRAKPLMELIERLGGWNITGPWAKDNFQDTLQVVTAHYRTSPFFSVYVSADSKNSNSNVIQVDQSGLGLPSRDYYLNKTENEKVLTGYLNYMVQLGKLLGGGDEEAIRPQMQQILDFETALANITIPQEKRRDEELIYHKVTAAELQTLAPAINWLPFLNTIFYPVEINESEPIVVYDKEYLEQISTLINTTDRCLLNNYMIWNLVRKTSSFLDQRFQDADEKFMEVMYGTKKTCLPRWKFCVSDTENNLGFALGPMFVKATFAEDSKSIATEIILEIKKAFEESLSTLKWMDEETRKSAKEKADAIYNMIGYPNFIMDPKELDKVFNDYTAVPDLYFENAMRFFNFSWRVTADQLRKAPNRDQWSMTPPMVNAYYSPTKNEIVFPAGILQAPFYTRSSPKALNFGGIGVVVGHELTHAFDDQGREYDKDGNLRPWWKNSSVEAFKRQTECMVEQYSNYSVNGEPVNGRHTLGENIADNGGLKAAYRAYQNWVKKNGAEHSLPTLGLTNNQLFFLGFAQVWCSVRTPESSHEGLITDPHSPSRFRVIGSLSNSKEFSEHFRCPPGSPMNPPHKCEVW

[7] = target: Neprilysin (Homo sapiens, UniProt P08473); assay: Inhibition against neutral endopeptidase
Sequence of Neprilysin (P08473 whole entry): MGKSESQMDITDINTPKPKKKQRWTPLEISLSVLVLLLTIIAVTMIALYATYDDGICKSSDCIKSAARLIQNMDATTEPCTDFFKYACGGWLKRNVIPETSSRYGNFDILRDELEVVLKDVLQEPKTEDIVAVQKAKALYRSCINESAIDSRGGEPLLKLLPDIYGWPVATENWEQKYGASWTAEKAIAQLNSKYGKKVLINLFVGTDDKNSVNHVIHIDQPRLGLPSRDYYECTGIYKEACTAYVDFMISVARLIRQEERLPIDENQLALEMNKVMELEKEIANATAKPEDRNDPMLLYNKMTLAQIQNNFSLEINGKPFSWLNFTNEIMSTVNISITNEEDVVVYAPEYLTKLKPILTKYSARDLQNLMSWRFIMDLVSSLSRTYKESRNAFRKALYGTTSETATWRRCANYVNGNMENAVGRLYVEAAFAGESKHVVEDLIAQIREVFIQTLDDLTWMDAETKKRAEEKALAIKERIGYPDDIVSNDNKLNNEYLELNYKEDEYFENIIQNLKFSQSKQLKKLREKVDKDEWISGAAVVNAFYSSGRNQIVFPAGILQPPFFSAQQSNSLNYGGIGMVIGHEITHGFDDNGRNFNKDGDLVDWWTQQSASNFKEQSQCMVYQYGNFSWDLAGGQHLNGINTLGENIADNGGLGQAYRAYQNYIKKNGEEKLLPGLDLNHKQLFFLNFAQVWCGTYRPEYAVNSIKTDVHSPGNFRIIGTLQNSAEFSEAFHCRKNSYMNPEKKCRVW

[8] = target: Macrophage metalloelastase (Homo sapiens, UniProt P39900); assay: Inhibition of human macrophage elastase, matrix metalloprotease-12 (MMP-12).
Sequence of Macrophage metalloelastase (P39900 whole entry): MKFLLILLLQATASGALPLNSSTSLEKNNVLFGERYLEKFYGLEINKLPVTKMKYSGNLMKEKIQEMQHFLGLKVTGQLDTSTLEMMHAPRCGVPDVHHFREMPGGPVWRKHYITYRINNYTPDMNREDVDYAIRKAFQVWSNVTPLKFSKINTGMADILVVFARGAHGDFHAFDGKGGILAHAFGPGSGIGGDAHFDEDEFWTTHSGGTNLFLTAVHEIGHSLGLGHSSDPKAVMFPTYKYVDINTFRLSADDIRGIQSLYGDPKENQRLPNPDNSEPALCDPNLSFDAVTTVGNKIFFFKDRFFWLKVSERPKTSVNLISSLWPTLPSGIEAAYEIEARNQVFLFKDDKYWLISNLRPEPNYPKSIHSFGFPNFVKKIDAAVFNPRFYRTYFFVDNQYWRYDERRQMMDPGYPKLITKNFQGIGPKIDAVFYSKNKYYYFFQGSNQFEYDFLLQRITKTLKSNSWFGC

[9] = target: Angiotensin-converting enzyme (Homo sapiens, UniProt P12821); assay: Inhibition against angiotensin I converting enzyme
Sequence of Angiotensin-converting enzyme (P12821 whole entry): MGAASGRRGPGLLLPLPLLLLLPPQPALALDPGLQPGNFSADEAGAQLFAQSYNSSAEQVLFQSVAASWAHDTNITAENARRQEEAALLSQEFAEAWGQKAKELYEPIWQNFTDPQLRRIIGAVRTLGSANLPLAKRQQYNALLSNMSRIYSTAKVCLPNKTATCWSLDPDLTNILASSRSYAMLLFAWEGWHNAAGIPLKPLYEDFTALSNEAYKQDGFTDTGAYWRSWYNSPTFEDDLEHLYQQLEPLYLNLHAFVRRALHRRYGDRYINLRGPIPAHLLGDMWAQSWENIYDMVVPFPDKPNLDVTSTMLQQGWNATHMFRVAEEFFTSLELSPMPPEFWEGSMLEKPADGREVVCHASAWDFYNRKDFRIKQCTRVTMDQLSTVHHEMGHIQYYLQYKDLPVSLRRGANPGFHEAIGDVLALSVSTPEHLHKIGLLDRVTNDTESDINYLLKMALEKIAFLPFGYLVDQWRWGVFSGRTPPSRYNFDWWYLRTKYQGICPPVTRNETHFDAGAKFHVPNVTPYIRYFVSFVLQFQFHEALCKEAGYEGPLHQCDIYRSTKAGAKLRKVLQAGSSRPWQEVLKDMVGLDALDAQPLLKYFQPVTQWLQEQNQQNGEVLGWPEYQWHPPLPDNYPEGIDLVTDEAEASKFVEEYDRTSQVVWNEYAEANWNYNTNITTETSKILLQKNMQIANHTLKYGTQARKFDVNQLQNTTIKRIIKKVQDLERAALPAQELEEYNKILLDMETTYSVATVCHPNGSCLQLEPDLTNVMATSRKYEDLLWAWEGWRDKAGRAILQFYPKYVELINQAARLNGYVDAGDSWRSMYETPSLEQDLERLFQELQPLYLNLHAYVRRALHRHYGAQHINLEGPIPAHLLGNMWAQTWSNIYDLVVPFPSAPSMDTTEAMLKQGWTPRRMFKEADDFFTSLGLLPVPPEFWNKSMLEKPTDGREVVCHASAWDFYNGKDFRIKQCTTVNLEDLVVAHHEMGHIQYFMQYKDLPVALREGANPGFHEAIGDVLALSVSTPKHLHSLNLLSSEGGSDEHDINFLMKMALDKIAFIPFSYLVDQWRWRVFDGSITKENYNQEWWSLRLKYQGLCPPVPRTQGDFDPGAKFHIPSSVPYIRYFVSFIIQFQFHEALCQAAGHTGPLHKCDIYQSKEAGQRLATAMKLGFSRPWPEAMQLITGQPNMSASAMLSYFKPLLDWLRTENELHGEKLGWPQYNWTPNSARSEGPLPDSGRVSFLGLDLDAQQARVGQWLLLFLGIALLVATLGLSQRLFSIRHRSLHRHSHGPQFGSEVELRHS

For O=C(CN1Cc2c(cccc2C(F)(F)F)NS1(=O)=O)NO, the MIC [1] was over 64 µg/mL, the IC50 [2] was 130 nM and the MIC [3] was 8 µg/mL (≈ 24.6 µM). For the same molecule, the MIC [4] was 32 µg/mL (≈ 98.4 µM).
O=C(CN1Cc2c(Cl)cccc2N(CC2CC2)S1(=O)=O)NO showed an MIC [1] of over 64 µg/mL, an IC50 [2] of 110 nM and an MIC [3] of 4 µg/mL (≈ 11.6 µM). It also gave an MIC [4] of 64 µg/mL (≈ 185 µM).
O=C(CN1Cc2c(Cl)cccc2N(Cc2ccccc2)S1(=O)=O)NO gave an MIC [1] of 64 µg/mL (≈ 168 µM), an MIC [3] of 8 µg/mL (≈ 21 µM) and an MIC [4] of 32 µg/mL (≈ 83.8 µM).
CCCCN1c2cccc(Cl)c2CN(CC(=O)NO)S1(=O)=O gave an MIC [1] of over 64 µg/mL, an IC50 [2] of 590 nM and an MIC [3] of 2 µg/mL (≈ 5.75 µM). The MIC [4] was 64 µg/mL (≈ 184 µM).
With O=C(CN1Cc2c(Cl)cccc2NS1(=O)=O)NO the IC50 [5] was over 500 nM, the IC50 [6] was over 10000 nM and the IC50 [7] was over 100000 nM. For the same molecule, the IC50 [8] was over 100000 nM, the MIC [1] was over 64 µg/mL and the IC50 [9] was over 100000 nM. It also gave an IC50 [2] of 120 nM, an MIC [3] of 8 µg/mL (≈ 27.4 µM) and an MIC [4] of 16 µg/mL (≈ 54.8 µM).
Molecule O=C(CN1Cc2c(Cl)cccc2NC1=O)NO has an IC50 [5] of 460 nM, an IC50 [6] of over 10000 nM and an IC50 [7] of over 100000 nM. The IC50 [8] was over 100000 nM, the MIC [1] was 16 µg/mL (≈ 62.6 µM) and the IC50 [9] was 90000 nM. The IC50 [2] was 310 nM, the MIC [3] was 2 µg/mL (≈ 7.82 µM) and the MIC [4] was 8 µg/mL (≈ 31.3 µM).
In the case of O=C(CN1Cc2c(cccc2C(F)(F)F)NC1=O)NO, the MIC [1] is reported as 64 µg/mL (≈ 221 µM), the IC50 [2] is reported as 230 nM and the MIC [3] is reported as 8 µg/mL (≈ 27.7 µM). For the same molecule, the MIC [4] was 64 µg/mL (≈ 221 µM).
O=C(CN1Cc2ccccc2NS1(=O)=O)NO gave an MIC [1] of over 64 µg/mL, an IC50 [2] of 760 nM and an MIC [3] of over 64 µg/mL. For the same molecule, the MIC [4] was over 64 µg/mL.
O=C(CN1Cc2c(Br)cccc2N(CC2CC2)S1(=O)=O)NO showed an MIC [1] of 64 µg/mL (≈ 164 µM), an MIC [3] of 1 µg/mL (≈ 2.56 µM) and an MIC [4] of 64 µg/mL (≈ 164 µM).
NNC(=O)CN1Cc2c(Cl)cccc2NC1=O gave an MIC [1] of 50 µg/mL (≈ 196 µM) and an IC50 [2] of 27000 nM.
O=C(CN1Cc2c(Cl)cccc2N(CCCc2ccccc2)S1(=O)=O)NO gave an MIC [1] of over 64 µg/mL, an MIC [3] of 8 µg/mL (≈ 19.5 µM) and an MIC [4] of 32 µg/mL (≈ 78.1 µM).
O=C(CN1Cc2ccccc2NC1=O)NO gave an MIC [1] of over 64 µg/mL, an MIC [3] of over 64 µg/mL and an MIC [4] of over 64 µg/mL.
For O=C(CN1Cc2c(F)cccc2NS1(=O)=O)NO, the MIC [1] was over 64 µg/mL, the IC50 [2] was 870 nM and the MIC [3] was over 64 µg/mL. It also gave an MIC [4] of over 64 µg/mL.
O=C(CN1Cc2c(F)cccc2NC1=O)NO was tested, and the MIC [1] was over 64 µg/mL, the IC50 [2] was 870 nM and the MIC [3] was 16 µg/mL (≈ 66.9 µM). The MIC [4] was 64 µg/mL (≈ 268 µM).
With O=C(CN1Cc2c(Br)cccc2NS1(=O)=O)NO the MIC [1] was 32 µg/mL (≈ 95.2 µM), the IC50 [2] was 98 nM and the MIC [3] was 4 µg/mL (≈ 11.9 µM). It also gave an MIC [4] of over 64 µg/mL.
For O=C(CN1Cc2c(Br)cccc2NC1=O)NO, the MIC [1] was 32 µg/mL (≈ 107 µM), the IC50 [2] was 49 nM and the MIC [3] was 4 µg/mL (≈ 13.3 µM). For the same molecule, the MIC [4] was 16 µg/mL (≈ 53.3 µM).
